# Measurements taken from ChEMBL document CHEMBL1629571, “High prevalence of plasmid-mediated quinolone resistance determinants qnr, aac(6')-Ib-cr, and qepA among ceftiofur-resistant Enterobacteriaceae isolates from companion and food-producing animals” (2009).
# Experiments:
# Klebsiella pneumoniae [1] = assay: Antimicrobial activity against Klebsiella pneumoniae C1 expressing aac(6')-Ib-cr gene by agar dilution method
# Klebsiella pneumoniae [2] = assay: Antimicrobial activity against Klebsiella pneumoniae C7 expressing aac(6')-Ib-cr gene by agar dilution method
# Citrobacter freundii [3] = assay: Antimicrobial activity against Citrobacter freundii D26 expressing qnrB6 and CTX-M-9G genes by agar dilution method; format: functional
# How it was run: (§1)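 Agar dilution MICs per CLSI guidelines, with E. coli ATCC 25922 as the quality-control strain. Isolates were ceftiofur-resistant (MIC ≥ 8 μg/ml) Enterobacteriaceae from diseased companion or food-producing animals in Guangdong, China. They were identified biochemically and with Biolog Microlog, and PMQR and β-lactamase genes were typed by PCR and sequencing.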
# Escherichia coli [4] = assay: Antimicrobial activity against Escherichia coli D71 expressing qepA, CTX-M-1G and CTX-M-9G genes by agar dilution method
# Escherichia coli [5] = assay: Antimicrobial activity against Escherichia coli Du19 expressing qnrB6 and CTX-M-9G genes by agar dilution method; format: functional; how it was run: as §1
# Escherichia coli [6] = assay: Antimicrobial activity against Escherichia coli P498 expressing qnrS1 gene by agar dilution method
# Escherichia coli [7] = assay: Antimicrobial activity against Escherichia coli Chi197 expressing aac(6')-Ib-cr and CTX-M-9G genes by agar dilution method
# Escherichia coli [8] = assay: Antimicrobial activity against Escherichia coli PA09 expressing aac(6')-Ib-cr gene by agar dilution method
# Escherichia coli [9] = assay: Antimicrobial activity against Escherichia coli PA11 expressing aac(6')-Ib-cr, qnrS1 and qepA genes by agar dilution method; format: functional; how it was run: as §1
# Escherichia coli [10] = assay: Antimicrobial activity against Escherichia coli PA14 expressing aac(6')-Ib-cr and qepA genes by agar dilution method
# Klebsiella pneumoniae [11] = assay: Antimicrobial activity against Klebsiella pneumoniae D24 expressing aac(6')-Ib-cr and CTX-M-9G genes by Etest
# Citrobacter freundii [12] = assay: Antimicrobial activity against Citrobacter freundii D26 expressing qnrB6 and CTX-M-9G genes by Etest; format: functional
# Escherichia coli [13] = assay: Antimicrobial activity against Escherichia coli PA11 expressing aac(6')-Ib-cr, qnrS1 and qepA genes by Etest; format: functional
# Klebsiella pneumoniae [14] = assay: Antimicrobial activity against Klebsiella pneumoniae D24 expressing qnrB6 and CTX-M-9G genes by agar dilution method
# Klebsiella pneumoniae [15] = assay: Antimicrobial activity against Klebsiella pneumoniae D10 expressing aac(6')-Ib-cr, qnrB4, CTX-M-1G and DHA-1 genes by agar dilution method; format: functional
# Escherichia coli [16] = assay: Antimicrobial activity against Escherichia coli J53 by agar dilution method; format: functional
# Escherichia coli [17] = assay: Antimicrobial activity against Escherichia coli J53 transformed with pHND1 carrying DHA-1 gene by agar dilution method; format: functional
# How it was run: (§2)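 Transconjugants came from liquid mating of qnr-positive donors into E. coli J53Azi^r. They were selected on tryptic soy agar with sodium azide (100 μg/ml) plus sulfamethoxazole (300 μg/ml) or ampicillin (100 μg/ml). MICs were determined by CLSI agar dilution, with E. coli ATCC 25922 as the quality control strain.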
# Escherichia coli [18] = assay: Antimicrobial activity against Escherichia coli J53 transformed with pHND2 carrying qnrB6 and CTX-M-9G genes by agar dilution method
# Escherichia coli [19] = assay: Antimicrobial activity against Escherichia coli J53 transformed with pHND3 carrying qnrB6 gene by agar dilution method; format: functional; how it was run: as §2
# Escherichia coli [20] = assay: Antimicrobial activity against Escherichia coli J53 transformed with pHNDU1 carrying qnrB6 gene by agar dilution method; format: functional; how it was run: as §2
# Escherichia coli [21] = assay: Antimicrobial activity against Escherichia coli J53 transformed with pHNPA1 carrying qnrB6 gene by agar dilution method
# Klebsiella pneumoniae [22] = assay: Antimicrobial activity against Klebsiella pneumoniae D10 expressing aac(6')-Ib-cr, qnrB4, CTX-M-1G and DHA-1 genes by Etest; format: functional
# Escherichia coli [23] = assay: Antimicrobial activity against Escherichia coli J53 transformed with pHND1 carrying DHA-1 gene by Etest; format: functional
# Escherichia coli [24] = assay: Antimicrobial activity against Escherichia coli J53 transformed with pHND2 carrying qnrB6 and CTX-M-9G genes by Etest; format: functional
# Escherichia coli [25] = assay: Antimicrobial activity against Escherichia coli Du19 expressing qnrB6 and CTX-M-9G genes by Etest; format: functional
# Escherichia coli [26] = assay: Antimicrobial activity against Escherichia coli J53 transformed with pHNDU1 carrying qnrB6 gene by Etest; format: functional
Molecule,MIC (Citrobacter freundii [3]) [µg/mL],MIC (Escherichia coli [5]) [µg/mL],MIC (Escherichia coli [9]) [µg/mL],MIC (Klebsiella pneumoniae [14]) [µg/mL],MIC (Klebsiella pneumoniae [15]) [µg/mL],MIC (Escherichia coli [16]) [µg/mL],MIC (Escherichia coli [17]) [µg/mL],MIC (Escherichia coli [18]) [µg/mL],MIC (Escherichia coli [19]) [µg/mL],MIC (Escherichia coli [20]) [µg/mL],MIC (Escherichia coli [21]) [µg/mL],also measured
O=C(O)c1cn(C2CC2)c2cc(N3CCNCC3)c(F)cc2c1=O [CIPROFLOXACIN],4,64,> 128,2,–,–,–,–,–,–,–,MIC (Klebsiella pneumoniae [1]): 8 µg/mL; MIC (Klebsiella pneumoniae [2]): 8 µg/mL; MIC (Escherichia coli [4]): 64 µg/mL; MIC (Escherichia coli [6]): 64 µg/mL; MIC (Escherichia coli [7]): 64 µg/mL; MIC (Escherichia coli [8]): 64 µg/mL; MIC (Escherichia coli [10]): > 128 µg/mL; MIC (Klebsiella pneumoniae [11]): 2 µg/mL; MIC (Citrobacter freundii [12]): 4 µg/mL; MIC (Escherichia coli [13]): > 128 µg/mL
CCn1cc(C(=O)O)c(=O)c2ccc(C)nc21 [NALIDIXIC ACID],128,> 128,> 128,64,> 128,4,16,16,4,64,32,–
CO/N=C(\C(=O)N[C@@H]1C(=O)N2C(C(=O)[O-])=C(C[n+]3cccc4c3CCCC4)CS[C@H]12)c1csc(N)n1 [CEFQUINOME],64,32,64,64,64,0.06,0.06,8,0.06,0.25,0.25,–
CO/N=C(\C(=O)N[C@@H]1C(=O)N2C(C(=O)O)=C(COC(C)=O)CS[C@H]12)c1csc(N)n1 [CEFOTAXIME],64,128,16,64,128,0.06,0.125,32,0.06,1,0.5,–
CC1(C)S[C@@H]2[C@H](NC(=O)[C@H](N)c3ccccc3)C(=O)N2[C@H]1C(=O)O [AMPICILLIN],> 128,> 128,> 256,> 128,> 128,–,> 128,> 128,> 128,64,> 256,–
C[C@H]1COc2c(N3CCN(C)CC3)c(F)cc3c(=O)c(C(=O)O)cn1c23.C[C@H]1COc2c(N3CCN(C)CC3)c(F)cc3c(=O)c(C(=O)O)cn1c23.O [LEVOFLOXACIN],–,–,–,–,–,–,–,–,–,–,–,MIC (Klebsiella pneumoniae [22]): 16 µg/mL; MIC (Escherichia coli [23]): 0.25 µg/mL; MIC (Escherichia coli [24]): 0.25 µg/mL; MIC (Citrobacter freundii [12]): 2 µg/mL; MIC (Escherichia coli [25]): 16 µg/mL; MIC (Escherichia coli [26]): 2 µg/mL; MIC (Escherichia coli [13]): 128 µg/mL
COc1cc(Cc2cnc(N)nc2N)cc(OC)c1OC [TRIMETHOPRIM],> 256,> 256,> 256,> 256,> 256,0.25,> 256,> 256,> 256,0.5,> 256,–
O=C(N[C@H](CO)[C@H](O)c1ccc([N+](=O)[O-])cc1)C(Cl)Cl [CHLORAMPHENICOL],64,> 128,> 256,> 128,> 128,8,> 128,> 128,8,> 128,–,–
GENTAMICIN,> 128,> 128,> 256,–,> 128,0.125,> 128,–,16,> 128,–,–
Cc1cc(NS(=O)(=O)c2ccc(N)cc2)no1 [SULFAMETHOXAZOLE],> 256,> 256,> 256,> 256,> 256,16,> 256,> 256,4,128,> 256,–
CC(C)(O/N=C(\C(=O)N[C@@H]1C(=O)N2C(C(=O)[O-])=C(C[n+]3ccccc3)CS[C@H]12)c1csc(N)n1)C(=O)O [CEFTAZIDIME],1,16,32,2,128,0.125,0.25,1,0.125,0.5,1,–
NCC[C@H](O)C(=O)N[C@@H]1C[C@H](N)[C@@H](O[C@H]2O[C@H](CN)[C@@H](O)[C@H](O)[C@H]2O)[C@H](O)[C@H]1O[C@H]1O[C@H](CO)[C@@H](O)[C@H](N)[C@H]1O [AMIKACIN],> 128,> 128,> 256,2,> 128,0.5,> 128,0.5,1,> 128,0.25,–
CO/N=C(\C(=O)N[C@@H]1C(=O)N2C(C(=O)O)=C(CSC(=O)c3ccco3)CS[C@H]12)c1csc(N)n1 [CEFTIOFUR],128,128,> 128,> 128,128,0.25,0.5,64,0.25,0.25,0.5,–
